Laboratory results: ChEMBL document CHEMBL2146421, “Synthesis and anticonvulsant activity of some new thiazolo[3,2-a][1,3]diazepine, benzo[d]thiazolo[5,2-a][12,6]diazepine and benzo[d]oxazolo[5,2-a][12,6]diazepine analogues” (Eur J Med Chem, 2011)

Tests used:
[1] = tested on: Mus musculus; assay: Anticonvulsant activity in Swiss albino mouse assessed as protection against pentylenetetrazole-induced convulsion at 0.75 mmol/kg, ip treated after 30 mins of pentylenetetrazole measured for 30 mins; assay type: functional
[2] = tested on: Mus musculus; assay: Anticonvulsant activity in ip dosed Swiss albino mouse assessed as protection against maximal electroshock-induced convulsion; assay type: functional
In short: (§1)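 Test agent given i.p. to mice; 30 min later electric shock applied through the ears, animals released immediately to observe maximal seizure; percentage protected recorded (10 animals per dose in dose-response runs).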

[3] = tested on: Mus musculus; assay: Neurotoxicity in Swiss albino mouse assessed as inability to climb up backwards in a glass tube within 30 seconds at 3 mmol/kg, ip measured after 15 and 25 mins by Chimney test; assay type: toxicity, organism-based; settings: in vivo
In short: (§2)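 Chimney test: 15 and 25 min after i.p. dosing (3.0, 1.5, 0.75, 0.375 mmol/kg), inability of mice to climb backwards up a glass tube 25 cm long, 3 cm inner diameter, within 30 s recorded as neurological deficit.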

[4] = Toxicity in Swiss albino mouse assessed as mortality at 1.5 mmol/kg, ip measured 7 to 11 mins before pentylenetetrazole challenge; assay type: organism-based; settings: in vivo, read-out: Activity
In short: (§3)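 Compounds given i.p. at 3.0, 1.5, 0.75 and 0.375 mmol/kg to 6 mice per compound. Deaths occurring before the PTZ injection were recorded. PTZ (83 mg/kg s.c.) followed 30 min after compound dosing.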

[5] = tested on: Mus musculus; assay: Neurotoxicity in Swiss albino mouse assessed as inability to climb up backwards in a glass tube within 30 seconds at 0.37 mmol/kg, ip measured after 15 and 25 mins by Chimney test; assay type: toxicity, organism-based; settings: in vivo; in short: as §2
[6] = tested on: Mus musculus; assay: Anticonvulsant activity in Swiss albino mouse assessed as protection against maximal electroshock-induced convulsion at 1.5 mmol/kg, ip […]; assay type: functional
In short: (§4)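 Test compound given i.p. to mice; 30 min later, electric shock was applied through the ears while the mice were hand-restrained. The mice were then released to observe the maximal seizure. Each dose was tested in 10 animals and the percentage protected was recorded.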

[7] = tested on: Mus musculus; assay: Anticonvulsant activity in Swiss albino mouse assessed as protection against maximal electroshock-induced convulsion at 0.37 mmol/kg, ip […]; assay type: functional; in short: as §4
[8] = tested on: Mus musculus; assay: Anticonvulsant activity in Swiss albino mouse assessed as protection against maximal electroshock-induced convulsion at 3.0 mmol/kg, ip […]; assay type: functional; in short: as §1
[9] = tested on: Mus musculus; assay: Anticonvulsant activity in Swiss albino mouse assessed as protection against maximal electroshock-induced convulsion at 0.75 mmol/kg, ip […]; assay type: functional; in short: as §1
[10] = Toxicity in Swiss albino mouse by Spearman-Karber method; assay type: organism-based; settings: in vivo
In short: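 LD50 in mice was determined by the Spearman–Karber method, with doses chosen at equal logarithmic intervals. 95% confidence limits were reported.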

[11] = tested on: Mus musculus; assay: Anticonvulsant activity in Swiss albino mouse assessed as protection against bicuculline-induced convulsion at 0.37 mmol/kg, ip […] measured for 30 mins; assay type: functional
In short: (§5)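 Mice (6 per compound) dosed i.p.; 30 min later given bicuculline 1 mg/kg s.c. (freshly dissolved in 1 ml warmed 0.1 N HCl, made up with 0.9% NaCl), then observed 30 min; percentage anticonvulsion (animals protected) calculated. Dose-response runs used 10 animals per dose.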

[12] = tested on: Mus musculus; assay: Anticonvulsant activity in Swiss albino mouse assessed as protection against bicuculline-induced convulsion at 3.0 mmol/kg, ip […] measured for 30 mins; assay type: functional; in short: as §5
[13] = tested on: Mus musculus; assay: Anticonvulsant activity in Swiss albino mouse assessed as protection against picrotoxin-induced convulsion at 1.5 mmol/kg, ip […] measured for 30 mins; assay type: functional
In short: (§6)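 Test compound given i.p.; 30 min later, picrotoxin 3.15 mg/kg s.c. was injected. Picrotoxin was freshly dissolved in 1 ml warmed 0.1 N HCl and made up with 0.9% NaCl. Each dose was tested in 10 animals and the percentage of mice protected from clonic convulsions was recorded.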

[14] = Toxicity in ip dosed Swiss albino mouse assessed as sedative effect; assay type: organism-based; settings: in vivo
[15] = Toxicity in Swiss albino mouse assessed as mortality at 0.75 mmol/kg, ip measured 7 to 11 mins before pentylenetetrazole challenge; assay type: organism-based; settings: in vivo, read-out: Activity; in short: as §3
[16] = Toxicity in Swiss albino mouse assessed as mortality at 3 mmol/kg, ip measured 7 to 11 mins before pentylenetetrazole challenge; assay type: organism-based; settings: in vivo, read-out: Activity; in short: as §3
[17] = tested on: Mus musculus; assay: Anticonvulsant activity in Swiss albino mouse assessed as protection against bicuculline-induced convulsion at 1.5 mmol/kg, ip […] measured for 30 mins; assay type: functional; in short: as §5
[18] = tested on: Mus musculus; assay: Anticonvulsant activity in Swiss albino mouse assessed as protection against pentylenetetrazole-induced convulsion at 1.5 mmol/kg, ip treated after 30 mins of pentylenetetrazole measured for 30 mins; assay type: functional
[19] = tested on: Mus musculus; assay: Neurotoxicity in Swiss albino mouse assessed as inability to climb up backwards in a glass tube within 30 seconds at 1.5 mmol/kg, ip measured after 15 and 25 mins by Chimney test; assay type: toxicity, organism-based; settings: in vivo; in short: as §2
[20] = tested on: Mus musculus; assay: Neurotoxicity in Swiss albino mouse assessed as effect on motor activity at 3 mmol/kg, ip after 30 mins; assay type: toxicity, organism-based; settings: in vivo, 0.5 h
In short: (§7)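 Motor activity measured with an activity meter at 0 and 30 min after i.p. dosing, zero time taken as 100%.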

[21] = tested on: Mus musculus; assay: Anticonvulsant activity in Swiss albino mouse assessed as protection against pentylenetetrazole-induced convulsion at 3 mmol/kg, ip treated after 30 mins of pentylenetetrazole measured for 30 mins; assay type: functional
[22] = species on record: Mus musculus; assay: Protective index, ratio of TD50 for Swiss albino mouse to ED50 for anticonvulsant activity in Swiss albino mouse; assay type: functional
In short: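 TD50 (median sedative dose) divided by ED50 (median effective dose), from dose-response curves at 10 mice per dose; 95% confidence limits given.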

[23] = tested on: Mus musculus; assay: Hypnotic activity in Swiss albino mouse assessed as righting reflex at 3 mmol/kg, ip; assay type: ADME, organism-based; settings: in vivo
[24] = tested on: Mus musculus; assay: Anticonvulsant activity in Swiss albino mouse assessed as protection against bicuculline-induced convulsion at 0.75 mmol/kg, ip […] measured for 30 mins; assay type: functional; in short: as §5
[25] = tested on: Mus musculus; assay: Neurotoxicity in Swiss albino mouse assessed as inability to climb up backwards in a glass tube within 30 seconds at 0.75 mmol/kg, ip measured after 15 and 25 mins by Chimney test; assay type: toxicity, organism-based; settings: in vivo; in short: as §2
[26] = Therapeutic index, ratio of LD50 for Swiss albino mouse to ED50 for anticonvulsant activity in Swiss albino mouse; assay type: organism-based; settings: in vivo, read-out: Ratio LD50/ED50
In short: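 TI was calculated as LD50/ED50. ED50 came from dose-response curves in 10 mice per dose. LD50 was determined by the Spearman–Karber method, with doses at equal logarithmic intervals.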

[27] = tested on: Mus musculus; assay: Neurotoxicity in Swiss albino mouse assessed as effect on motor activity at 1.5 mmol/kg, ip after 30 mins; assay type: toxicity, organism-based; settings: in vivo, 0.5 h; in short: as §7
[28] = tested on: Mus musculus; assay: Hypnotic activity in Swiss albino mouse assessed as righting reflex at 0.75 mmol/kg, ip; assay type: ADME, organism-based; settings: in vivo
[29] = tested on: Mus musculus; assay: Neurotoxicity in Swiss albino mouse assessed as effect on motor activity at 0.75 mmol/kg, ip after 30 mins; assay type: toxicity, organism-based; settings: in vivo, 0.5 h; in short: as §7
[30] = tested on: Mus musculus; assay: Anticonvulsant activity in Swiss albino mouse assessed as protection against pentylenetetrazole-induced convulsion at 0.37 mmol/kg, ip treated 30 mins before pentylenetetrazole measured for 30 mins
[31] = tested on: Mus musculus; assay: Hypnotic activity in Swiss albino mouse assessed as righting reflex at 1.5 mmol/kg, ip; assay type: ADME, organism-based; settings: in vivo
[32] = Toxicity in Swiss albino mouse assessed as mortality at 0.375 mmol/kg, ip measured 7 to 11 mins before pentylenetetrazole challenge; assay type: organism-based; settings: in vivo, read-out: Activity; in short: as §3
[33] = tested on: Mus musculus; assay: Neurotoxicity in Swiss albino mouse assessed as inability to climb up backwards in a glass tube within 30 seconds at 0.375 mmol/kg, ip measured after 15 and 25 mins by Chimney test; assay type: toxicity, organism-based; settings: in vivo; in short: as §2
[34] = tested on: Mus musculus; assay: Hypnotic activity in Swiss albino mouse assessed as righting reflex at 0.375 mmol/kg, ip; assay type: ADME, organism-based; settings: in vivo
[35] = tested on: Mus musculus; assay: Anticonvulsant activity in Swiss albino mouse assessed as protection against pentylenetetrazole-induced convulsion at 0.375 mmol/kg, ip treated after 30 mins of pentylenetetrazole measured for 30 mins; assay type: functional
[36] = tested on: Mus musculus; assay: Neurotoxicity in Swiss albino mouse assessed as effect on motor activity at 0.375 mmol/kg, ip after 30 mins; assay type: toxicity, organism-based; settings: in vivo, 0.5 h; in short: as §7
[37] = tested on: Mus musculus; assay: Anticonvulsant activity in Swiss albino mouse assessed as protection against picrotoxin-induced convulsion at 0.75 mmol/kg, ip […] measured for 30 mins; assay type: functional; in short: as §6
[38] = tested on: Mus musculus; assay: Neurotoxicity in Swiss albino mouse assessed as inability to climb up backwards in a glass tube within 30 seconds at 1.38 mmol/kg, ip measured after 15 and 25 mins by Chimney test; assay type: toxicity, organism-based; settings: in vivo
In short: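 Chimney test: at 15 and 25 min after dosing, inability of mice to climb backwards up a glass tube (25 cm long, 3 cm inner diameter) within 30 s was scored as neurological deficit.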

[39] = tested on: Mus musculus; assay: Anticonvulsant activity in Swiss albino mouse assessed as protection against pentylenetetrazole-induced convulsion at 1.38 mmol/kg, ip treated after 30 mins of pentylenetetrazole measured for 30 mins; assay type: functional
[40] = Toxicity in Swiss albino mouse assessed as mortality at 1.38 mmol/kg, sc; assay type: organism-based; settings: in vivo, read-out: Activity

SMILES	Activity [1]	ED50 [2]	Activity [3]	mortality [4]	Activity [5]	Activity [6]	Activity [7]	Activity [8]	Activity [9]	LD50 [10]	Activity [11]	Activity [12]	mortality [15]	Activity [18]	Activity [19]	Activity [25]	Activity [27]	Activity [28]	Activity [29]	Activity [31]	further results
O=C1CCCN2C(=N1)Oc1ccc(Cl)cc12	33%	251 mg/kg	100%	0%	0%	10%	0%	70%	0%	537 mg/kg	0%	100%	0%	67%	50%	17%	50%	0%	33%	0%	Activity [13]: 40%; TD50 [14]: 355 mg/kg; mortality [16]: 0%; Activity [17]: 50%; Activity [20]: 80%; Activity [21]: 100%; Ratio TD50/ED50 [22]: 1.41; Activity [23]: 17%; Activity [24]: 20%; selectivity ratio [26]: 2.14; Activity [30]: 0%
O=C1CCCN2C(=N1)Sc1cc(Cl)ccc12	25%	380 mg/kg	100%	0%	0%	0%	0%	33%	0%	617 mg/kg	10%	100%	0%	50%	25%	0%	33%	0%	20%	0%	Activity [13]: 20%; TD50 [14]: 417 mg/kg; mortality [16]: 0%; Activity [17]: 66%; Activity [20]: 67%; Activity [21]: 100%; Ratio TD50/ED50 [22]: 1.09; Activity [23]: 20%; Activity [24]: 10%; selectivity ratio [26]: 1.62; Activity [30]: 0%
S=C1CCCN2C=CSC2=N1	0%	–	–	50%	–	–	–	–	–	–	–	–	10%	0%	100%	30%	11%	0%	26%	0%	mortality [32]: 0%; Activity [33]: 10%; Activity [34]: 0%; Activity [35]: 0%; Activity [36]: 30%
O=C1CCCN2C=C(Br)SC2=N1	0%	–	–	0%	–	–	–	–	–	–	–	–	0%	30%	80%	40%	12%	0%	13%	30%	mortality [32]: 0%; Activity [33]: 10%; Activity [34]: 0%; Activity [35]: 0%; Activity [36]: 15%
S=C1CCCN2C=C(Br)SC2=N1	50%	252 mg/kg	100%	–	0%	40%	0%	70%	10%	380 mg/kg	0%	100%	–	100%	25%	0%	84%	0%	52%	14%	Activity [13]: 66%; TD50 [14]: 398 mg/kg; mortality [16]: 0%; Activity [17]: 50%; Activity [20]: 92%; Activity [21]: 100%; Ratio TD50/ED50 [22]: 1.58; Activity [37]: 20%; Activity [23]: 40%; Activity [24]: 10%; selectivity ratio [26]: 1.51; Activity [30]: 25%
O=C1CCCN2C=CSC2=N1	–	–	–	33%	–	–	–	–	–	–	–	–	–	0%	0%	–	0%	–	–	0%	–
CCCC(CCC)C(=O)[O-].[Na+] [VALPROATE SODIUM]	–	–	–	–	–	–	–	–	–	–	–	–	–	–	–	–	–	–	–	–	Activity [38]: 100%; Activity [39]: 100%; mortality [40]: 0%
O=C1CCCN2C(=N1)Sc1ccccc12	0%	–	–	0%	–	–	–	–	–	–	–	–	–	70%	0%	–	0%	–	–	0%	Activity [35]: 0%
